The nature of test [1]: Cytotoxicity against human HL60 cells assessed as cell growth inhibition after 48 hrs by cell titer blue cell viability assay. The format is functional, cell-based. To be noted: HL-60, 48 h. The gist of the method:
(§1)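 HL60 or HL60/MX2 cells kept in RPMI 1640 with 10% FBS and 1% penicillin–streptomycin at 37 °C, 5% CO2. Seeded at 1 × 10^4 cells/well and exposed to serial dilutions (1% DMSO final; 1% DMSO medium as control) in triplicate for 48 h. Viability read by CellTiter-Blue. IC50 fitted with a dose–response model; at least three biological repeats on different days; mean ± SD.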

The nature of test [2]: Cytotoxicity against human HL60/MX2 cells assessed as cell growth inhibition after 48 hrs by cell titer blue cell viability assay. The test is classed as functional, cell-based. The conditions noted are these: HL60/MX2, 48 h. The gist of the method:
as §1

For the next test, the system named is HL-60. Briefly: Selectivity ratio of IC50 for human HL60/MX2 cells to IC50 for human HL60 cells. The format is functional. The gist of the method:
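Ratio of IC50 in HL60/MX2 over HL60, both from the 48 h CellTiter-Blue growth-inhibition assay. IC50s are means of at least three biological repeats. Two-tailed Student t test between the two cell lines.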

This is an account of results in ChEMBL document CHEMBL3758100, “4H-Chromene-based anticancer agents towards multi-drug resistant HL60/MX2 human leukemia: SAR at the 4th and 6th positions” (Bioorg Med Chem, 2016).

The structures appear in SMILES notation.

For `C#CCOC(=O)CC1C(C(=O)OCC#C)=C(N)Oc2ccc(-c3cccc(N)c3)cc21` (configuration not stated), the IC50 in test [1] turned out to be 1.73 µM; in test [2], 0.54 µM.

In the case of `CCCC(=O)CC1C(C(=O)OCC)=C(N)Oc2ccc(-c3cc(OC)cc(OC)c3)cc21` (configuration not stated), the IC50 in test [1] was found to be 27.3 µM; in test [2], 11.7 µM. Moreover, in the test on HL-60, the “Ratio IC50” value amounted to 0.43.

In the case of `C#CCOC(=O)C1=C(N)Oc2ccc(-c3cc(OC)cc(OC)c3)cc2C1CC(O)c1ccccc1` (configuration not stated), the 50% inhibitory concentration (IC50) in test [1] was 100 µM; in test [2], 54 µM. Further, the “Ratio IC50” value in the test with HL-60 stood at 0.54.

`C#CCOC(=O)CC1C(C(=O)OCC#C)=C(N)Oc2ccc(-c3cc(OC)cc(OC)c3)cc21` (configuration not stated): the IC50 in test [1] was 1.16 µM; in test [2], 0.86 µM. Moreover, the “Ratio IC50” value in the test with HL-60 is on record as 0.74.

With `C#CCOC(=O)CC1C(C(=O)OCC#C)=C(N)Oc2cc(C)c(-c3cccc(N)c3)c(C)c21` (configuration not stated), the figures for the IC50 in test [1] and in test [2] were 50.5 µM and 82.2 µM, respectively. For the same molecule, in the test with HL-60, the “Ratio IC50” value stood at 1.63.

Regarding `C#CCOC(=O)C1=C(N)Oc2ccc(-c3cc(OC)cc(OC)c3)cc2C1CC(=O)c1ccccc1` (configuration not stated), the half-maximal inhibitory concentration (IC50) in test [1] came to 7.3 µM; in test [2], 5.9 µM. Besides, the “Ratio IC50” value in the test with HL-60 is on record as 0.81.

As for `CCOC(=O)C1=C(N)Oc2ccc(-c3cc(OC)cc(OC)c3)cc2C1CC(=O)c1ccccc1` (configuration not stated), the figures for the half-maximal inhibitory concentration (IC50) in test [1] and in test [2] were 109 µM and 41 µM, respectively. For the same molecule, the “Ratio IC50” value in the test on HL-60 is 0.38.

Turning to `CCOC(=O)CC1C(C(=O)OCC)=C(N)Oc2ccc(-c3cc(OC)cc(OC)c3)cc21` (configuration not stated), the figures for the 50% inhibitory concentration (IC50) in test [1] and in test [2] were 5.4 µM and 1.7 µM, respectively. Further, the “Ratio IC50” value in the test with HL-60 came out at 0.32.

For `C#CCOC(=O)C1=C(N)Oc2ccc(-c3cc(OC)cc(OC)c3)cc2C1CC(=O)CCC` (configuration not stated), the IC50 in test [1] came out at 6.9 µM; in test [2], 5.4 µM. Also, in the test on HL-60, the “Ratio IC50” value turned out to be 0.78.

With `C#CCOC(=O)CC1C(C(=O)OCC#C)=C(N)Oc2cc3c(cc21)-c1cc(OC)cc(OC)c1CO3` (configuration not stated), the half-inhibitory concentration (IC50) in test [1] is 41.9 µM; in test [2] it was 7.4 µM. The “Ratio IC50” value in the test with HL-60 was found to be 0.18.

Consider `C#CCOC(=O)C1=C(N)Oc2ccc(-c3cc(OC)cc(OC)c3)cc2C1CC(O)CCC` (configuration not stated), for which the results for the IC50 in test [1] and in test [2] were 46.6 µM and 35.8 µM, respectively. Also, the “Ratio IC50” value with HL-60 is 0.77.
